Sampled rows, rich in hits. Any-hit rate of the full collection: about 2.6%.
AHR activator = human AHR activation | AHR-responsive luciferase reporter cells, luminescence | activation, % at 5 µM | AID 2796 | 2.5% of 320,000 active; in the data active = activation above about 47%;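 also: 0% = vehicle wells and 100% = reference agonist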
procasp3 activ = activates human procaspase-3; P42574; recombinant procaspase-3 D3A, Ac-DEVD-pNA absorbance 405 nm; activation, % at 8.5 µM; 0.11% of 330,000 active;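 active = activation above the mean of all tested compounds plus 3 SD, cut at about 21% in these data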;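 also: 0% = DMSO alone and 100% = DMSO wells spiked with extra 5 µM PC-3 D3A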
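material = Procaspase-3 D3A mutant | probe or stimulus = Ac-DEVD-pNA | compound = single dose, 8.5 µM nominal compound, 0.8% DMSO | timing = 1 h preincubation, 2 h reaction | measured by = 405 nm absorbance of p-nitroaniline, reads at 0 and 120 min | benchmarks = DMSO-only low control, 5 µM PC-3 D3A high control | repeats = singlicate, each compound tested once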
proCasp7 act = counter-screen: procaspase-7 (human) activation. P55210. recombinant procaspase-7, Ac-DEVD-pNA absorbance 405 nm; D23A/D198A/D206A triple mutant, cannot self-cleave; scale: DMSO 0, 5 µM enzyme 100. activation, % at 8.5 µM. 0.093% of 330,000 active;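 active = percent activation above the screen-wide mean plus 3 SD, cut at about 25% in these data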
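Material: Procaspase-7 triple mutant (PC-7 D3A) | Quantity: 2 µM procaspase-7 mutant as dispensed | Reagent: DEVD-pNA substrate | Times: 1 h preincubation, 2 h reaction | Technique: 405 nm absorbance of p-nitroaniline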
PolyA inh = inhibitors of polyadenylation in S. cerevisiae | S. cerevisiae SKY197-pL101 polyadenylation reporter, beta-gal luminescence; efflux-impaired pdr1/pdr3 knockout yeast; score 100 = 6 SD above DMSO | activity score, % at 12 µM | 0.02% of 300,000 active;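 active = lowest replicate activity score at least 50, where 100 means six control SD above control mean; inconclusive = lowest score under 50 but half or more replicates reach 50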;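 also: yeast exposed to compound for 9 h at 30 °C; higher score means more reporter readthrough which indicates perturbed polyadenylation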
Active calls of the source: *; ? = inconclusive; . = no result shown.

SMILES	AHR activator	procasp3 activ	proCasp7 act	PolyA inh
O=S(=O)(NC1CC1)c1ccccc1	0	5	-2	0
CCCc1nc2c(C)cc(C)cc2c(N)c1CC	47*	0	8	-2
O=C(CN1CCN(S(=O)(=O)c2ccc(Br)cc2)CC1)N/N=C/c1ccncc1	3	0	-5	-6
Cc1ccc(NCc2nc3ccccc3n2C)c(C)c1	76*	-5	5	-11
COc1ccc(-c2csc(NC(CO)c3nc4ccccc4n3CCCO)n2)cc1 (stereo not given)	55*	-2	-6	8
Cc1cccc(-c2nc3ccccc3c(=O)[nH]2)c1	68*	1	7	14
O=C1CC(c2ccccc2)Sc2ccccc2N1 (stereo not given)	18	1	4	5
Cc1cc(NCc2ccccn2)n2ncc(-c3ccccc3)c2n1	74*	-7	2	-22
C=CCn1c(=NC(=O)c2sc3ccccc3c2Cl)sc2cc(S(N)(=O)=O)ccc21	-2	-4	-1	11
COc1ccc(N=C(NN)c2ccc3ccccc3n2)cc1	71*	-16	-19	-18
CC1CCCCC12NC(=O)N(CC(=O)Nc1sccc1C(N)=O)C2=O (stereo not given)	3	1	6	.
COc1ccccc1N(C(=O)c1ccco1)C(C(=O)NC1CCCC1)c1ccncc1 (stereo not given)	14	-7	2	-1
COc1ccc2[nH]c(N=Nc3ccccc3C)c(O)c2c1	65*	-5	-1	-9
Cc1ccc(N2CCN(c3ccc(NCc4nc5ccccc5n4C)cc3)CC2)cc1	66*	1	-8	5
COc1ccc(CNC(=O)CCc2nc(-c3ccccc3F)no2)c(OC)c1	49*	6	-4	2
Nc1ccc2nc(C(F)(F)F)[nH]c2c1	14	3	-1	2
COc1ccc(-n2nc(C(=O)NCC(=O)NC(C)C)c3ccccc3c2=O)cc1Cl	9	-4	0	9
CC1CCC(NC(=O)CSc2nncn2C)CC1 (stereo not given)	0	7	-2	.
O=C(Nc1ccc(F)cc1)c1c(Cl)nc2ccccn12	58*	-1	8	-12
COCCN1Cc2cccc(C(=O)Nc3cc(OC)ccc3OC)c2C1=O	48*	-9	0	12
CSc1ccccc1C(=O)Nc1cccc(N(C)S(C)(=O)=O)c1	6	-8	0	2
CCN(c1ccccc1)S(=O)(=O)c1ccc(Cl)c(NC(=O)COC(=O)c2cc(O)c3ccccc3c2O)c1	123*	-9	-8	7
CCCCn1c(CCC(=O)O)nc2cc(S(=O)(=O)N3CCCC3)ccc21	1	-2	-6	.
COc1cc(C(=O)OCC(=O)Nc2cccc(S(=O)(=O)N3CCOCC3)c2)ccc1OCC(C)C	-2	-12	4	26
C=CCS/C(N)=N\N=C\c1c(O)ccc2ccccc12	56*	-1	1	-26
SMILES	AHR activator	procasp3 activ	proCasp7 act	PolyA inh
COCCNC(=O)c1cc2c(=O)n(C)c3ccccc3c2n1C	23	6	-3	?
CCCCc1ccc(/C(C)=N/NC(=O)C2CCCC2)cc1	3	2	3	24
Cn1c(=O)c2c(ncn2CC(=O)N2CCN(S(=O)(=O)c3ccccc3)CC2)n(C)c1=O	2	2	-11	-12
COC(=O)c1cc(Br)c(=O)n(CCc2ccc(F)cc2)c1	56*	0	4	-22
COc1ccccc1N/C=C(\C#N)c1nc2ccccc2[nH]1	70*	-2	-1	-10
C=CC(=O)Nc1sc2c(c1C(N)=O)CCCC2	-2	8	0	4
CC(=O)C1=C(c2ccccc2)N(C(C)=O)n2c(C)nnc2S1	51*	-11	-4	-8
Cn1c(C(C#N)/C(=N\S(=O)(=O)c2cccs2)c2ccccc2)nc2ccccc21 (stereo not given)	79*	-3	4	27
Cc1nn(CC(=O)NNC(=O)c2cccc(Br)c2)c(C)c1[N+](=O)[O-]	2	-1	-10	12
COc1cc(OC)c(NC(=O)c2cncn2-c2ccc(F)cc2)cc1Cl	65*	1	-7	-3
COc1ccc(CC(=O)Nc2ccc(-c3noc(-c4cccc(OC)c4)n3)cc2)cc1	1	5	13	18
CN=c1scc(-c2ccccc2F)n1/N=C(\C)c1cccnc1	78*	-10	-3	-9
CC12CCC(=O)C=C1CCC1C2C(=O)CC2(C)C1CC[C@]2(O)C(=O)CO (stereo not given in full)	0	-7	11	11
CCN(CC)c1ccc(/C=N/Nc2nc3ccccc3[nH]2)c(O)c1	51*	-10	-10	3
CC(=O)Nc1ccc(S(=O)(=O)NCCN2CCNC2=O)cc1Cl	0	0	-6	10
Cc1sc2ncnc(N/N=C/c3ccccc3O)c2c1C	19	-17	-33	3
COc1cc(OC)cc(C(=O)OC(C)C(=O)NC2CCCc3ccccc32)c1 (stereo not given)	0	6	-4	.
CC1=C(O)C(=O)OC1c1c(Cl)cccc1Cl (stereo not given)	-3	-2	5	14
Clc1ccccc1CSc1ncn(-c2ccccc2)n1	68*	-6	-2	-46
COc1cccc(-c2cc3c(-n4cccc4)ncnc3o2)c1	56*	-3	-4	-30
CC(C)(C)OC(=O)N1CCC[C@H]1c1nnc(SCc2ccc(Cl)cc2)o1	3	-3	3	14
Cc1cc(C)n2nc(C(=O)NCCc3ccccc3)nc2n1	28	-5	1	-5
COc1ccccc1N/C(N)=N/c1nc(C(F)(F)F)cc(=O)[nH]1	50*	-5	3	-6
Cc1[nH]c2ccccc2c1/C=C/C(=O)c1ccncc1	56*	-3	0	-46
Cc1ccc(-c2nc3cnccn3c2Nc2ccc3c(c2)OCO3)cc1	56*	-5	-7	-12
SMILES	AHR activator	procasp3 activ	proCasp7 act	PolyA inh
O=C(O)c1cccc([N+](=O)[O-])c1C(=O)Nc1ccc2ccccc2c1	60*	-13	-10	-3
COc1cccc(NC(=O)c2cc([N+](=O)[O-])ccc2NC(=O)CNCC2CCCO2)c1 (stereo not given)	48*	9	5	-1
O=C(c1cc(C2CC2)nn1-c1ccccc1)N1CCN(Cc2c(F)cccc2Cl)CC1	1	2	-2	.
Cc1ccc(O)c(-c2cc(-c3cccc(F)c3)n[nH]2)c1	56*	-5	4	1
O=C(Nc1ccc2ccccc2c1)c1ccccc1O	48*	6	-2	-6
COc1ccc(-c2nc3ccc(N4CCN(C)CC4)cc3c(=O)[nH]2)cc1	56*	2	-1	1
O=C(CSc1nnc2ccc(-c3cccnc3)nn12)Nc1ccc(F)cc1F	79*	1	-3	-12

Source: PubChem
